IC50, CC50 and EC50 data for 24 compounds are collected here from ChEMBL document CHEMBL1240527, “3'-Deoxy phosphoramidate dinucleosides as improved inhibitors of hepatitis C virus subgenomic replicon and NS5B polymerase activity” (J Med Chem, 2010).

Usually pIC50 stands for −log10 of the IC50, conventionally taken in molar units. As a reminder, the CC50 is the concentration that lowers cell viability or growth by half. Low readings indicate harm at low concentration, high ones better tolerance by the cells. Broadly, the pEC50 is the EC50 on a negative log10 scale, so that one unit is a factor of ten.

Molecules are shown by their SMILES. pEC50, pIC50: −log10 of the molar value.

Series [1] in a line: Inhibition of HCV recombinant His6x-tagged NS5B Cdelta55 polymerase-mediated RNA synthesis expressed in Escherichia coli BL21(DE3) assessed as reduction of pppGpC accumulation after 15 mins. More on the design: species or system Hepacivirus hominis. In a few lines: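 Inhibitor range 0–1000 μM. Reaction started with 2 mM MnCl2, 1 mM MgCl2, 50 μM γ-32P-GTP and 100 μM CTP, then 15 min at 30 C. EDTA/formamide quench. pppGpC resolved on sequencing gel and quantified by phosphorimaging. IC50 fitted; at least three experiments.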

Series [2] in a line: Cytotoxicity against human HuH6 cells after 3 days by MTS/PMS method. Type of series: cell-based. The gist of the method:
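Run in parallel with the replicon assay: Huh-6 genotype 1b replicon cells seeded 1.5 × 10^4/well, treated 24 h later with 0.025–65 μM compound in complete DMEM for 3 days at 37 C, 5% CO2. Cell number read by MTS/PMS. CC50 is the concentration giving 50% reduction in proliferation of exponentially growing cells versus untreated control.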

The test system of the next series is Hepatitis C virus. The series is described as follows: Antiviral activity against HCV1b infected in human HuH6 cells assessed as inhibition of viral RNA replication after 3 days by RT-PCR analysis. Type of series: functional, organism-based, Hepacivirus hominis. The following applies: genotype 1b, HuH-6, 72 h. In a few lines: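 Huh-6 cells stably carrying a genotype 1b (Con1-derived) subgenomic HCV replicon, seeded 1.5 × 10^4 cells/well and incubated 24 h at 37 C, 5% CO2. Then exposed to serial dilutions from 0.025 to 65 μM (10 concentrations) in complete DMEM for 3 days. Lysates assayed for replicon RNA by real-time RT-qPCR against a neomycin-plasmid standard curve. EC50 is 50% RNA reduction versus untreated control, averaged over three independent experiments.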

As for `CO[C@@H]1[C@H](O[P@@](=O)(NCCCCCC(=O)O)OC[C@H]2O[C@@H](n3ccc(N)nc3=O)[C@H](O)[C@@H]2O)[C@@H](COP(=O)(O)O)O[C@H]1n1cnc2c(=O)[nH]c(N)nc21`, in series [1], the pIC50 was 4.59.
Consider `COCCN[P@@](=O)(OC[C@H]1O[C@@H](n2ccc(N)nc2=O)[C@H](O)[C@@H]1O)O[C@H]1[C@@H](OC)[C@H](n2cnc3c(=O)[nH]c(N)nc32)O[C@@H]1COP(=O)(O)O`, for which the negative logarithm of the IC50 (pIC50) in series [1] is 4.55. For the same compound, the CC50 at 72 h in series [2] was above 65 µM. In addition, the pEC50 with Hepatitis C virus is 4.42.
Turning to `CO[C@@H]1[C@H](O[P@@](=O)(NCCCCCC(=O)O)OC[C@@H]2C[C@@H](O)[C@H](n3ccc(N)nc3=O)O2)[C@@H](COP(=O)(O)O)O[C@H]1n1cnc2c(=O)[nH]c(N)nc21`, in series [1], the pIC50 is 5.05.
On to `COCCN[P@@](=O)(OC[C@@H]1C[C@@H](O)[C@H](n2ccc(N)nc2=O)O1)O[C@H]1[C@@H](OC)[C@H](n2cnc3c(=O)[nH]c(N)nc32)O[C@@H]1COP(=O)(O)O`, for which, in series [1], the pIC50 was 4.14. This compound registered a CC50 at 72 h in series [2] above 65 µM. Further, the pEC50 in the series with Hepatitis C virus was 5.80.
Regarding `COCCNP(=O)(OC[C@@H]1C[C@@H](O)[C@H](n2ccc(N)nc2=O)O1)O[C@H]1[C@@H](OC)[C@H](n2cnc3c(=O)[nH]c(N)nc32)O[C@@H]1COP(=O)(O)O` (some centres undefined), the pIC50 in series [1] is 4.54. The compound also yielded a CC50 at 72 h in series [2] above 65 µM. Moreover, the pEC50 in the series with Hepatitis C virus was 4.71.
Consider `CO[C@@H]1[C@H](O[P@@](=O)(NCCCC(C(=O)O)C(=O)O)OC[C@@H]2C[C@@H](O)[C@H](n3ccc(N)nc3=O)O2)[C@@H](COP(=O)(O)O)O[C@H]1n1cnc2c(=O)[nH]c(N)nc21`, for which the pIC50 in series [1] was 3.92.
Take `CO[C@@H]1[C@H](OP(=O)(NCCCC(C(=O)O)C(=O)O)OC[C@@H]2C[C@@H](O)[C@H](n3ccc(N)nc3=O)O2)[C@@H](COP(=O)(O)O)O[C@H]1n1cnc2c(=O)[nH]c(N)nc21` (some centres undefined): in series [1], the pIC50 was 5.10. Besides, in series [2], the CC50 at 72 h was above 65 µM. Further, the pEC50 with Hepatitis C virus is 5.59.
As to `CO[C@@H]1[C@H](O[P@](=O)(NCCCCCC(=O)O)OC[C@H]2O[C@@H](n3ccc(N)nc3=O)[C@H](O)[C@@H]2O)[C@@H](COP(=O)(O)O)O[C@H]1n1cnc2c(=O)[nH]c(N)nc21`, the pIC50 in series [1] is 4.80.
Same read-out and setting: in the case of `CO[C@@H]1[C@H](OP(=O)(NCCCOP(=O)(O)O)OC[C@@H]2C[C@@H](O)[C@H](n3ccc(N)nc3=O)O2)[C@@H](CO)O[C@H]1n1cnc2c(=O)[nH]c(N)nc21` (some centres undefined) it was 4.68.
In the case of `COCCNP(=O)(OC[C@H]1O[C@@H](n2ccc(N)nc2=O)[C@H](O)[C@@H]1O)O[C@H]1[C@@H](OC)[C@H](n2cnc3c(=O)[nH]c(N)nc32)O[C@@H]1COP(=O)(O)O` (some centres undefined), in series [1], the pIC50 was 3.85. Also, the CC50 at 72 h in series [2] was above 65 µM. The pEC50 with Hepatitis C virus is below 4.30.
On to `CO[C@@H]1[C@H](O[P@@](=O)(NCCCOP(=O)(O)O)OC[C@@H]2C[C@@H](O)[C@H](n3ccc(N)nc3=O)O2)[C@@H](COP(=O)(O)O)O[C@H]1n1cnc2c(=O)[nH]c(N)nc21`, for which the pIC50 in series [1] was 4.69.
Regarding `COCCN[P@](=O)(OC[C@@H]1C[C@@H](O)[C@H](n2ccc(N)nc2=O)O1)O[C@H]1[C@@H](OC)[C@H](n2cnc3c(=O)[nH]c(N)nc32)O[C@@H]1COP(=O)(O)O`, the pIC50 in series [1] was 5.15. Besides, the CC50 at 72 h in series [2] was above 65 µM. Besides, the pEC50 in the series on Hepatitis C virus was 5.60.
`CO[C@@H]1[C@H](OP(=O)(NCCCCCC(=O)O)OC[C@@H]2C[C@@H](O)[C@H](n3ccc(N)nc3=O)O2)[C@@H](CO)O[C@H]1n1cnc2c(=O)[nH]c(N)nc21` (some centres undefined): the pIC50 in series [1] was 4.17.
Turning to `COCCOCCNP(=O)(OC[C@@H]1C[C@@H](O)[C@H](n2ccc(N)nc2=O)O1)O[C@H]1[C@@H](OC)[C@H](n2cnc3c(=O)[nH]c(N)nc32)O[C@@H]1COP(=O)(O)O` (some centres undefined), the pIC50 in series [1] is 4.74. Also, in series [2], the CC50 at 72 h was above 65 µM. Also, the pEC50 with Hepatitis C virus is 5.44.
As to `CO[C@@H]1[C@H](O[P@](=O)(NCCCC(C(=O)O)C(=O)O)OC[C@@H]2C[C@@H](O)[C@H](n3ccc(N)nc3=O)O2)[C@@H](COP(=O)(O)O)O[C@H]1n1cnc2c(=O)[nH]c(N)nc21`, the pIC50 in series [1] was 4.24.
Still for that read-out and setting: then `COCCOCCN[P@](=O)(OC[C@@H]1C[C@@H](O)[C@H](n2ccc(N)nc2=O)O1)O[C@H]1[C@@H](OC)[C@H](n2cnc3c(=O)[nH]c(N)nc32)O[C@@H]1COP(=O)(O)O`, with 4.38; and `CO[C@@H]1[C@H](OP(=O)(NCCCCCC(=O)O)OC[C@H]2O[C@@H](n3ccc(N)nc3=O)[C@H](O)[C@@H]2O)[C@@H](COP(=O)(O)O)O[C@H]1n1cnc2c(=O)[nH]c(N)nc21` (some centres undefined), with 4.08.
In the case of `COCCN[P@](=O)(OC[C@H]1O[C@@H](n2ccc(N)nc2=O)[C@H](O)[C@@H]1O)O[C@H]1[C@@H](OC)[C@H](n2cnc3c(=O)[nH]c(N)nc32)O[C@@H]1COP(=O)(O)O`, the pIC50 in series [1] is 4.43. The CC50 at 72 h in series [2] is above 65 µM. For the same compound, the pEC50 in the series with Hepatitis C virus was 5.35.
Take `CO[C@@H]1[C@H](O[P@](=O)(NCCCOP(=O)(O)O)OC[C@@H]2C[C@@H](O)[C@H](n3ccc(N)nc3=O)O2)[C@@H](COP(=O)(O)O)O[C@H]1n1cnc2c(=O)[nH]c(N)nc21`: the pIC50 in series [1] was 4.73.
Turning to `CO[C@@H]1[C@H](OP(=O)(NCCCOP(=O)(O)O)OC[C@@H]2C[C@@H](O)[C@H](n3ccc(N)nc3=O)O2)[C@@H](COP(=O)(O)O)O[C@H]1n1cnc2c(=O)[nH]c(N)nc21` (some centres undefined), the pIC50 in series [1] was 5.00. Moreover, the CC50 at 72 h in series [2] is above 65 µM. Moreover, in the series with Hepatitis C virus, the pEC50 was 5.41.
On to `CO[C@@H]1[C@H](OP(=O)(NCCCC(C(=O)O)C(=O)O)OC[C@@H]2C[C@@H](O)[C@H](n3ccc(N)nc3=O)O2)[C@@H](CO)O[C@H]1n1cnc2c(=O)[nH]c(N)nc21` (some centres undefined), for which the pIC50 in series [1] is 4.72.
Same read-out and setting: then `CO[C@@H]1[C@H](O[P@](=O)(NCCCCCC(=O)O)OC[C@@H]2C[C@@H](O)[C@H](n3ccc(N)nc3=O)O2)[C@@H](COP(=O)(O)O)O[C@H]1n1cnc2c(=O)[nH]c(N)nc21`, with 4.89; and `COCCOCCN[P@@](=O)(OC[C@@H]1C[C@@H](O)[C@H](n2ccc(N)nc2=O)O1)O[C@H]1[C@@H](OC)[C@H](n2cnc3c(=O)[nH]c(N)nc32)O[C@@H]1COP(=O)(O)O`, with 4.19.
With `CO[C@@H]1[C@H](OP(=O)(NCCCCCC(=O)O)OC[C@@H]2C[C@@H](O)[C@H](n3ccc(N)nc3=O)O2)[C@@H](COP(=O)(O)O)O[C@H]1n1cnc2c(=O)[nH]c(N)nc21` (some centres undefined), the pIC50 in series [1] is 4.47. In series [2], this compound came in with a CC50 at 72 h above 65 µM. Besides, the pEC50 in the series with Hepatitis C virus was 5.77.
